Bioassay records deposited in PubChem BioAssay by several laboratories.
MT1-MMP txn act = MT1-MMP promoter transcription activation. activation factor at 10 µM. 0.16% of 86,000 active. HT1080 MT1-MMP promoter luciferase reporter, luminescence, overnight; stronger effect = higher value;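 active means activation factor of at least 2 for MT1-MMP transcription at 10 µM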
HUVEC prolif 384 = human endothelial cell proliferation inhibition. HUVEC proliferation, CellTiter-Glo luminescence, 72 h; stronger effect = lower value. 1.1% of 86,000 active. AID 648. viability, % at 10 µM (by protocol);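 active means viability at or below 30%; inactive means viability above 30%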;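 further: 100% = median luminescence of DMSO-only cell control wells on each plate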
PTK2B oligo ant = blocks oligomerization of human Pyk2 in cells; Q14289; Q293 cells, Pyk2 FERM NanoBiT luminescence; stronger effect = lower value; z-score (the deposit names both 25 µM and 10 µM); 0.83% of 99,000 active; AID 1347419;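 active means Z-score of -3 or lower, scaled per plate to the spread of control and sample wells; inactive means z-score above -3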;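 further: negative z-score means lost luminescence so less FERM oligomerization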
Target sequence (Q14289 whole entry, looked up): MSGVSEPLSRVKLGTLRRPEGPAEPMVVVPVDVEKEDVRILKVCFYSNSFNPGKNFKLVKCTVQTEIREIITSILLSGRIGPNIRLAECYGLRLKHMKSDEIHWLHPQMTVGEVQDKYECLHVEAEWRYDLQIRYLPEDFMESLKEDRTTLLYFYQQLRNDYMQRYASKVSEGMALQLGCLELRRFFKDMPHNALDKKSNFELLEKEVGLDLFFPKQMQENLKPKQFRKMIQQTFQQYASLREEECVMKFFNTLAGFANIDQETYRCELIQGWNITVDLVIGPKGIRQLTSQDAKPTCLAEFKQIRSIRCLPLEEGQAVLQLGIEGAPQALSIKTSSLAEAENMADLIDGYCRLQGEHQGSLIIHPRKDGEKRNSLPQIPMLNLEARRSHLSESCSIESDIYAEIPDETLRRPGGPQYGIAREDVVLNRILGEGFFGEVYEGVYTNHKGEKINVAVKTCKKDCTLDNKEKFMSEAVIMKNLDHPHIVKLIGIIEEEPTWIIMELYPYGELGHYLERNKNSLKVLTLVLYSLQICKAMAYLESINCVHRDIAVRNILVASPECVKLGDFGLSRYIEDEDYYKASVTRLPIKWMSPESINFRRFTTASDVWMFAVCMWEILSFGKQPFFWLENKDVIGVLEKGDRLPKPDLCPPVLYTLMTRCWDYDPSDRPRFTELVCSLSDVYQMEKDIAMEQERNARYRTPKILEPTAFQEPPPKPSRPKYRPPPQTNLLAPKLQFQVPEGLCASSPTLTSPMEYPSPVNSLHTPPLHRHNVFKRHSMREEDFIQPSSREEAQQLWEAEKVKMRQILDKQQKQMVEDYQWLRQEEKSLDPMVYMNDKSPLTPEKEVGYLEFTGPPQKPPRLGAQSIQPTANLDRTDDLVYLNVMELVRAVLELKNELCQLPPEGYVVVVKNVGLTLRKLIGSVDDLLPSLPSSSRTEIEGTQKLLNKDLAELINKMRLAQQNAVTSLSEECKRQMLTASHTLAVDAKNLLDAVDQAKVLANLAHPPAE
Fibroblast inh = blocks proliferation of human lung fibroblasts | LL 47 human lung fibroblast viability, ATP luminescence; stronger effect = lower value | viability, % at 10 µM | 1.1% of 85,000 active | AID 719;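 active means viability at or below 50% in the single dose screen; inactive means viability above 50%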;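 further: compound exposure lasted 72 h before the ATP readout; 100% = median luminescence of untreated cell-only wells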
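test system = LL 47 human lung fibroblasts | amount = 1,150 fibroblasts seeded per well | medium = 15% FBS in IMEM | times = overnight cell rest, 72 h compound treatment at 37 °C | measured by = CellTiter-Glo luminescence measuring cellular ATP | read-out = viability percentage against median untreated-cell control | benchmarks = cell-only wells, no compound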
Jurkat tox 60K = reduces viability or proliferation of Jurkat cells. Jurkat E6.1 viability, ATP luminescence, 48 h. inhibition, % at 4 µM. 1.2% of 56,000 active. AID 463;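 active means inhibition above the mean inhibition of all tested compounds plus 3 SD, cut at about 28% in these data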
H69AR inhibit = blocks growth of human H69AR lung tumor cells; H69AR lung tumor viability, ATP luminescence, 72 h; stronger effect = lower value; 6% of 85,000 active; viability, % at 10 µM;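 active means viability at or below 40%; inactive means viability above 40%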;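 further: multidrug resistant small cell line overexpressing MRP-1 efflux transporter; 100% = mean luminescence of untreated control wells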
* = called active by the depositor. Shown are actives, neighbours in structure and some others; about 5.9% of the full set was active somewhere.

What do the screens show for `COc1ccc(C2c3c(ncn(CCN4CCOCC4)c3=N)Oc3ccc4ccccc4c32)cc1` (centres undefined)?
MT1-MMP txn act: 1.1; HUVEC prolif 384: 29*; PTK2B oligo ant: -2.6; Fibroblast inh: 71; H69AR inhibit: 1.3*

How did CCOC(=O)Cn1ncc(-c2ccccc2)c1N do in these assays?
MT1-MMP txn act: 1.6; HUVEC prolif 384: 93; PTK2B oligo ant: -0.21; Fibroblast inh: 108

Results for O=c1c2ccccc2nc(SCc2ccccc2)n1Cc1ccco1 ?
MT1-MMP txn act: 1.1; HUVEC prolif 384: 116; PTK2B oligo ant: -1.1; Fibroblast inh: 89; Jurkat tox 60K: 8; H69AR inhibit: 93

What do the screens show for `COc1cc(C(=O)N2CCN(c3ccc([N+](=O)[O-])cc3)CC2)ccc1OCc1c(C)noc1C`?
MT1-MMP txn act: 1.3; HUVEC prolif 384: 110; PTK2B oligo ant: 1.2; Fibroblast inh: 99; H69AR inhibit: 38*

How did Oc1ccc(Cl)cc1-c1cc(-c2ccccc2Cl)[nH]n1 do in these assays?
MT1-MMP txn act: 1.8; HUVEC prolif 384: 62; PTK2B oligo ant: -1.1; Fibroblast inh: 76; H69AR inhibit: 31*

What do the screens show for `Cc1ccc2nc(NC(=O)CN(C)S(=O)(=O)c3cccc4nsnc34)sc2c1`?
MT1-MMP txn act: 1.1; HUVEC prolif 384: 29*; PTK2B oligo ant: 0.91; Fibroblast inh: 25*; Jurkat tox 60K: 11; H69AR inhibit: 12*

What do the screens show for `Cc1cc(C)cc(C(=O)N2CC(=O)Nc3ccccc32)c1`?
MT1-MMP txn act: 0.4; HUVEC prolif 384: 45; PTK2B oligo ant: -0.36; Fibroblast inh: 50*; H69AR inhibit: 35*

How did O=C(CSc1nc2c(c(=O)n1-c1ccc(Cl)cc1)SCC2)Nc1nccs1 do in these assays?
MT1-MMP txn act: 1.2; HUVEC prolif 384: 78; PTK2B oligo ant: -0.15; Fibroblast inh: 88; H69AR inhibit: 20*

What do the screens show for `CCCC(=O)c1c[nH]c(C(=O)NCc2ccco2)c1`?
PTK2B oligo ant: -0.04

Results for COc1ccc(Cc2nc(C(=O)Nc3ccc(F)cc3)cs2)cc1 ?
MT1-MMP txn act: 1.1; HUVEC prolif 384: 46; PTK2B oligo ant: 2; Fibroblast inh: 91; H69AR inhibit: 61

Results for O=C(Cc1ccc(F)cc1)Nc1c2c(nn1-c1cccc(Cl)c1)CS(=O)C2 (centres undefined) ?
MT1-MMP txn act: 1; HUVEC prolif 384: 88; PTK2B oligo ant: 1.1; Fibroblast inh: 96; Jurkat tox 60K: -2; H69AR inhibit: 80

What do the screens show for `CCOc1ccc2nc(NC(=O)CSc3nnnn3C3CCCCC3)sc2c1`?
MT1-MMP txn act: 1.3; HUVEC prolif 384: 79; PTK2B oligo ant: -0.71; Fibroblast inh: 91; Jurkat tox 60K: -3; H69AR inhibit: 1.7*

Results for CCOC(=O)c1c(C)sc2c1N(C(=O)CCl)c1cc(Cl)ccc1S2 ?
MT1-MMP txn act: 0.1; HUVEC prolif 384: 17*; PTK2B oligo ant: 0.14; Fibroblast inh: 2.6*; H69AR inhibit: 0.7*

What do the screens show for `COC(=O)Nc1sc2c(c1C(=O)NCc1ccco1)CCC2`?
MT1-MMP txn act: 1.2; HUVEC prolif 384: 76; PTK2B oligo ant: 0.18; Fibroblast inh: 82; Jurkat tox 60K: -3; H69AR inhibit: 39*

Results for Cc1cc(Nc2ccccc2)nn1C(=O)c1ccc(Br)cc1 ?
MT1-MMP txn act: 1.2; HUVEC prolif 384: 69; PTK2B oligo ant: -0.03; Fibroblast inh: 97; H69AR inhibit: 29*

What do the screens show for `CCOc1cc(N2CCOCC2)c(OCC)cc1NC(=O)CCS(=O)(=O)c1ccc(Cl)cc1`?
MT1-MMP txn act: 1; HUVEC prolif 384: 98; PTK2B oligo ant: -0.49; Fibroblast inh: 94; Jurkat tox 60K: -4; H69AR inhibit: 77

How did Cc1ccccc1-c1nc(-c2ccc(NC(=O)c3ccc4c(c3)OCO4)cc2)no1 do in these assays?
MT1-MMP txn act: 1.1; HUVEC prolif 384: 39; PTK2B oligo ant: 1.6; Fibroblast inh: 20*; H69AR inhibit: 28*

Results for COc1cc2cc3c(N)c(C(=O)Nc4sc(C)c(C)c4C#N)sc3nc2cc1OC ?
PTK2B oligo ant: -1.1

Results for Cc1cc(C)n2nc(C(=O)OCCOc3ccc(F)cc3)nc2n1 ?
MT1-MMP txn act: 1; HUVEC prolif 384: 94; PTK2B oligo ant: -0.81; Fibroblast inh: 110; Jurkat tox 60K: -7; H69AR inhibit: 99

How did CCOc1cc(Br)c(C(=O)O)cc1OC do in these assays?
MT1-MMP txn act: 1.1; HUVEC prolif 384: 90; PTK2B oligo ant: 1.3; Fibroblast inh: 94; H69AR inhibit: 100

How did Cc1noc(C)c1C(=O)Nc1ccc(F)cc1F do in these assays?
MT1-MMP txn act: 1.2; HUVEC prolif 384: 99; PTK2B oligo ant: -0.3; Fibroblast inh: 101; H69AR inhibit: 96

Results for O=C(NCCSCc1ccccc1)c1cc(S(=O)(=O)N2CCOCC2)ccc1F ?
MT1-MMP txn act: 1.1; HUVEC prolif 384: 97; PTK2B oligo ant: -0.13; Fibroblast inh: 100; Jurkat tox 60K: 6; H69AR inhibit: 93

Results for COc1ccc2[nH]c(=O)c(CN(Cc3cccs3)S(=O)(=O)c3cccc4nsnc34)cc2c1 ?
MT1-MMP txn act: 0.9; HUVEC prolif 384: 74; PTK2B oligo ant: -2.7; Fibroblast inh: 83; Jurkat tox 60K: -3; H69AR inhibit: 3.0*

What do the screens show for `O=C(Nc1ccccc1Sc1ccccc1)c1ccccc1F`?
PTK2B oligo ant: -0.65

How did COc1ccc2nc(NC(=O)CSc3nc(C)cc(=O)[nH]3)sc2c1 do in these assays?
PTK2B oligo ant: 0.65

Results for CCOc1cc(C2NC(=O)NC(C)=C2C(=O)OCc2ccccc2)ccc1O (centres undefined) ?
MT1-MMP txn act: 1.1; HUVEC prolif 384: 104; PTK2B oligo ant: -0.49; Fibroblast inh: 98; Jurkat tox 60K: -1; H69AR inhibit: 99

How did CCOC(=O)C1CCC2(CC1)C(C#N)=C(N)Oc1n[nH]c(C)c12 (centres undefined) do in these assays?
MT1-MMP txn act: 1.1; HUVEC prolif 384: 105; PTK2B oligo ant: 0.04; Fibroblast inh: 98; H69AR inhibit: 98

What do the screens show for `CSc1nnc(-c2ccccc2)o1`?
MT1-MMP txn act: 1.2; HUVEC prolif 384: 96; PTK2B oligo ant: 0.13; Fibroblast inh: 101; Jurkat tox 60K: -10; H69AR inhibit: 98

How did CC(Oc1ccc(Cl)cc1Cl)C(=O)Nc1cccnc1 (centres undefined) do in these assays?
MT1-MMP txn act: 1; HUVEC prolif 384: 93; PTK2B oligo ant: 0.3; Fibroblast inh: 101; H69AR inhibit: 95

What do the screens show for `COc1cc(-c2nnc3sc(-c4cccs4)nn23)cc(OC)c1OC`?
MT1-MMP txn act: 1; HUVEC prolif 384: 80; PTK2B oligo ant: -0.11; Fibroblast inh: 54; Jurkat tox 60K: 9; H69AR inhibit: 21*
